Converted amounts (≈) assume the structure as drawn.
Experiments:
Leishmania donovani = assay: Antileishmanial activity against Leishmania donovani MHOM/ET/67/L82 amastigotes measured after 70 hrs by resazurin dye based fluorometric analysis; type: functional, organism-based; conditions: MHOM/ET/67/L82, 70 h
Plasmodium falciparum = assay: Antiplasmodial activity against bloodstream form of Plasmodium falciparum NF54 […] assessed as reduction in [3H]-hypoxanthine incorporation pretreated for 48 hrs followed by [3H]-hypoxanthine addition measured after 24 hrs by liquid scintillation counting method; type: functional, organism-based
L6 = assay: Cytotoxicity against rat L6 cells assessed as reduction in cell viability incubated for 70 hrs by resazurin dye based fluorescence assay; conditions: L6, 70 h
Method in brief: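 Uses cultured L-6 rat skeletal myoblasts with an Alamar Blue viability read-out, run per an earlier protocol. The IC50 is the mean of at least two independent experiments, with individual values within a factor of two.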

Trypanosoma cruzi = assay: Antitrypanosomal activity against Trypanosoma cruzi Tulahuen C4 strain amastigotes infected in rat L6 cells measured after 96 hrs by inverted microscopy analysis; type: functional, organism-based; conditions: Tulahuen C4, L6, 96 h
[1] = tested on: Trypanosoma brucei rhodesiense; assay: Antitrypanosomal activity against bloodstream form of Trypanosoma brucei rhodesiense STIB900 incubated for 70 hrs by resazurin dye-based fluorometric analysis; type: functional, organism-based; conditions: STIB900, 70 h
[2] = Selectivity index, ratio of IC50 for cytotoxicity against rat L6 cells to IC50 for antitrypanosomal activity against bloodstream form of Trypanosoma brucei rhodesiense STIB900; type: toxicity, cell-based; conditions: read-out: Ratio IC50
Method in brief: (§1)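 Each index is the L6-cell IC50 divided by the IC50 for the given parasite. Each IC50 is the mean of at least two independent experiments, agreeing within a factor of two.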

[3] = Selectivity index, ratio of IC50 for cytotoxicity against rat L6 cells to IC50 for antileishmanial activity against Leishmania donovani MHOM/ET/67/L82 amastigotes; type: toxicity, cell-based; conditions: read-out: Ratio IC50; method in brief: as §1
[4] = Selectivity index, ratio of IC50 for cytotoxicity against rat L6 cells to IC50 for antiplasmodial activity against bloodstream form of Plasmodium falciparum NF54; type: toxicity, cell-based; conditions: read-out: Ratio IC50; method in brief: as §1
[5] = Selectivity index, ratio of IC50 for cytotoxicity against rat L6 cells to IC50 for antitrypanosomal activity against Trypanosoma cruzi Tulahuen C4 strain amastigotes infected in rat L6 cell; type: toxicity, cell-based; conditions: read-out: Ratio IC50; method in brief: as §1

Row | Compound | IC50 (Leishmania donovani) | IC50 (Plasmodium falciparum) | IC50 (L6) | IC50 (Trypanosoma cruzi) | IC50 [1] | selectivity ratio [2] | selectivity ratio [3] | selectivity ratio [4] | selectivity ratio [5]
1 | Cc1ncsc1-c1nc2cc(NC(=N)N)ccc2[nH]1 | 46.8 µg/mL (≈ 172 µM) | 3.03 µg/mL (≈ 11.1 µM) | 93 µg/mL (≈ 341 µM) | 64 µg/mL (≈ 235 µM) | 17.3 µg/mL (≈ 63.5 µM) | – | – | – | –
2 | COc1ccc(Oc2ccc(-c3nc4cc(NC(=N)N)ccc4[nH]3)cc2)cc1OC | 58 µg/mL (≈ 144 µM) | 0.052 µg/mL (≈ 0.129 µM) | > 100 µg/mL | 58.6 µg/mL (≈ 145 µM) | 12.5 µg/mL (≈ 31 µM) | > 8 | > 2 | > 1920 | > 2
3 | N=C(N)Nc1ccc2[nH]c(-c3ccc4c(c3)OCCO4)nc2c1 | 56.2 µg/mL (≈ 182 µM) | 0.82 µg/mL (≈ 2.65 µM) | 73.5 µg/mL (≈ 238 µM) | 75.1 µg/mL (≈ 243 µM) | 10.1 µg/mL (≈ 32.7 µM) | – | – | – | –
4 | N=C(N)Nc1ccc2[nH]c(-c3ccc(Cl)cc3)nc2c1 | 64.5 µg/mL (≈ 226 µM) | 1.89 µg/mL (≈ 6.61 µM) | 71.1 µg/mL (≈ 249 µM) | 90.5 µg/mL (≈ 317 µM) | 29.5 µg/mL (≈ 103 µM) | – | – | – | –
5 | Cc1ccc(-c2nc3cc(NC(=N)N)ccc3[nH]2)c(C)c1 | > 100 µg/mL | 6.26 µg/mL (≈ 22.4 µM) | 97.8 µg/mL (≈ 350 µM) | > 100 µg/mL | 40.8 µg/mL (≈ 146 µM) | – | – | – | –
6 | N#Cc1ccc(-c2nc3cc(NC(=N)N)ccc3[nH]2)cc1 | > 100 µg/mL | 1.17 µg/mL (≈ 4.23 µM) | > 100 µg/mL | 89.5 µg/mL (≈ 324 µM) | 18.2 µg/mL (≈ 65.9 µM) | – | – | – | –
7 | N=C(N)Nc1ccc2[nH]c(-c3cccc4cnccc34)nc2c1 | 46.3 µg/mL (≈ 153 µM) | 2.72 µg/mL (≈ 9 µM) | 44.6 µg/mL (≈ 148 µM) | 8.57 µg/mL (≈ 28.3 µM) | 3.8 µg/mL (≈ 12.6 µM) | – | – | – | –
8 | N=C(N)Nc1ccc2[nH]c(-c3ccccc3)nc2c1 | > 100 µg/mL | 4.07 µg/mL (≈ 16.2 µM) | > 100 µg/mL | 61.2 µg/mL (≈ 244 µM) | 11.6 µg/mL (≈ 46.2 µM) | – | – | – | –
9 | N=C(N)Nc1ccc2[nH]c(-c3cccc4ccccc34)nc2c1 | > 100 µg/mL | 1.41 µg/mL (≈ 4.68 µM) | 48.9 µg/mL (≈ 162 µM) | 63.6 µg/mL (≈ 211 µM) | 11.8 µg/mL (≈ 39.2 µM) | – | – | – | –
10 | N=C(N)Nc1ccc2[nH]c(-c3ccc(OCc4ccccc4)cc3)nc2c1 | > 100 µg/mL | 0.226 µg/mL (≈ 0.632 µM) | 43.2 µg/mL (≈ 121 µM) | 38 µg/mL (≈ 106 µM) | 13.6 µg/mL (≈ 38.1 µM) | – | – | – | –
11 | N=C(N)Nc1ccc2[nH]c(-c3ccc(-c4ccccc4)cc3)nc2c1 | 52.5 µg/mL (≈ 161 µM) | 0.018 µg/mL (≈ 0.055 µM) | 46.2 µg/mL (≈ 141 µM) | 54.3 µg/mL (≈ 166 µM) | 21.5 µg/mL (≈ 65.7 µM) | 2 | 0.8 | 2360 | 0.8
12 | N=C(N)Nc1ccc2[nH]c(-c3ccc(F)c(F)c3)nc2c1 | > 100 µg/mL | 2.67 µg/mL (≈ 9.29 µM) | > 100 µg/mL | 67 µg/mL (≈ 233 µM) | 6.04 µg/mL (≈ 21 µM) | – | – | – | –
13 | N=C(N)Nc1ccc2[nH]c(-c3ccc(-c4cccs4)s3)nc2c1 | 37.7 µg/mL (≈ 111 µM) | 0.19 µg/mL (≈ 0.56 µM) | 49.9 µg/mL (≈ 147 µM) | 46.1 µg/mL (≈ 136 µM) | 11.8 µg/mL (≈ 34.8 µM) | – | – | – | –
14 | N=C(N)Nc1ccc2[nH]c(-c3csc4ccccc34)nc2c1 | 58.6 µg/mL (≈ 191 µM) | 0.57 µg/mL (≈ 1.85 µM) | 40 µg/mL (≈ 130 µM) | 53.1 µg/mL (≈ 173 µM) | 12.1 µg/mL (≈ 39.4 µM) | – | – | – | –
15 | COc1ccc(-c2nc3cc(NC(=N)N)ccc3[nH]2)cc1OC | 97.8 µg/mL (≈ 314 µM) | 0.153 µg/mL (≈ 0.491 µM) | 78 µg/mL (≈ 251 µM) | > 100 µg/mL | 23.8 µg/mL (≈ 76.4 µM) | – | – | – | –
16 | N=C(N)Nc1ccc2[nH]c(-c3cc(-c4ccc(Cl)cc4)on3)nc2c1 | 7.7 µg/mL (≈ 21.8 µM) | 1.14 µg/mL (≈ 3.23 µM) | 46.8 µg/mL (≈ 133 µM) | 21.7 µg/mL (≈ 61.5 µM) | 5.62 µg/mL (≈ 15.9 µM) | – | – | – | –
17 | N=C(N)Nc1ccc2[nH]c(-c3ccc(-c4ccccc4)s3)nc2c1 | 44 µg/mL (≈ 132 µM) | 0.279 µg/mL (≈ 0.837 µM) | 48.4 µg/mL (≈ 145 µM) | 36.5 µg/mL (≈ 109 µM) | 16 µg/mL (≈ 48 µM) | – | – | – | –
18 | N=C(N)Nc1ccc2[nH]c(-c3ccc(C(=O)O)cc3)nc2c1 | > 100 µg/mL | 37.2 µg/mL (≈ 126 µM) | > 100 µg/mL | 59.1 µg/mL (≈ 200 µM) | 72.1 µg/mL (≈ 244 µM) | – | – | – | –
19 | N=C(N)Nc1ccc2[nH]c(-c3ccc4c(c3)Cc3ccccc3-4)nc2c1 | 40.3 µg/mL (≈ 119 µM) | 0.168 µg/mL (≈ 0.495 µM) | 43.6 µg/mL (≈ 128 µM) | 34.3 µg/mL (≈ 101 µM) | 6.03 µg/mL (≈ 17.8 µM) | – | – | – | –
20 | N=C(N)Nc1ccc2[nH]c(-c3ccc(Oc4ccccc4)cc3)nc2c1 | > 100 µg/mL | 1.87 µg/mL (≈ 5.45 µM) | 51.6 µg/mL (≈ 150 µM) | 49.5 µg/mL (≈ 144 µM) | 16.1 µg/mL (≈ 46.9 µM) | – | – | – | –

Reference: ChEMBL document CHEMBL4837232, “Synthesis, in vitro antiprotozoal activity, molecular docking and molecular dynamics studies of some new monocationic guanidinobenzimidazoles” (Eur J Med Chem, 2021)
